Columns and labels:
TcdBHV [1] = experiment: In vitro TcdB autoprocessing assay; type: biochemical, Clostridium difficile BI17
TcdBHIST [2] = molecular target: T1, TcdBHIST (Clostridioides difficile, UniProt P18177); experiment: In vitro TcdB autoprocessing assay; type: biochemical, Clostridium difficile 10463
TcdBHIST [3] = molecular target: T1, TcdBHIST; experiment: AWP19 probe labeling of TcdB; type: biochemical, Clostridium difficile 10463; conditions: 1 h IP6, then AWP19 in 10-fold molar excess
TcdBHV [4] = experiment: AWP19 probe labeling of TcdB; type: biochemical, Clostridium difficile BI17; conditions: 1 h IP6, then AWP19 in 10-fold molar excess
[5] = system: TcdBHIST treated CHO-K1 cells; experiment: Inactivation of TcdB in cell culture; type: cell-based; conditions: TcdBHIST pre-incubated with 100 µM inhibitor; 24 hrs
In short: (§1)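 CHO-K1 cells were seeded at 1–2 × 10^4 cells/well in F12-K medium with 10% FBS. Toxin at 0.037, 0.37 or 3.7 pM was preincubated for 30 min in F12-K medium with 100 µM of the CPD inhibitor Ac-GSL-AOMK, then added to wells in triplicate. Cells were kept 24 h at 37°C, 6% CO₂, and viability was read by CCK-8.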

TcdBHV [6] = experiment: In vitro inhibition of IP6-induced processing with Ac-GSL-AOMK; type: biochemical, Clostridium difficile BI17
TcdBHIST [7] = molecular target: T1, TcdBHIST
[8] = system: TcdBHV treated CHO-K1 cells; experiment: Inactivation of TcdB in cell culture; type: cell-based; conditions: TcdBHV pre-incubated with 100 µM inhibitor; 24 hrs
In short: as §1

[9] = up to 100 µM inhibitor, 25 µM IP6, 3 independent experiments

T1 sequence (P18177 whole entry): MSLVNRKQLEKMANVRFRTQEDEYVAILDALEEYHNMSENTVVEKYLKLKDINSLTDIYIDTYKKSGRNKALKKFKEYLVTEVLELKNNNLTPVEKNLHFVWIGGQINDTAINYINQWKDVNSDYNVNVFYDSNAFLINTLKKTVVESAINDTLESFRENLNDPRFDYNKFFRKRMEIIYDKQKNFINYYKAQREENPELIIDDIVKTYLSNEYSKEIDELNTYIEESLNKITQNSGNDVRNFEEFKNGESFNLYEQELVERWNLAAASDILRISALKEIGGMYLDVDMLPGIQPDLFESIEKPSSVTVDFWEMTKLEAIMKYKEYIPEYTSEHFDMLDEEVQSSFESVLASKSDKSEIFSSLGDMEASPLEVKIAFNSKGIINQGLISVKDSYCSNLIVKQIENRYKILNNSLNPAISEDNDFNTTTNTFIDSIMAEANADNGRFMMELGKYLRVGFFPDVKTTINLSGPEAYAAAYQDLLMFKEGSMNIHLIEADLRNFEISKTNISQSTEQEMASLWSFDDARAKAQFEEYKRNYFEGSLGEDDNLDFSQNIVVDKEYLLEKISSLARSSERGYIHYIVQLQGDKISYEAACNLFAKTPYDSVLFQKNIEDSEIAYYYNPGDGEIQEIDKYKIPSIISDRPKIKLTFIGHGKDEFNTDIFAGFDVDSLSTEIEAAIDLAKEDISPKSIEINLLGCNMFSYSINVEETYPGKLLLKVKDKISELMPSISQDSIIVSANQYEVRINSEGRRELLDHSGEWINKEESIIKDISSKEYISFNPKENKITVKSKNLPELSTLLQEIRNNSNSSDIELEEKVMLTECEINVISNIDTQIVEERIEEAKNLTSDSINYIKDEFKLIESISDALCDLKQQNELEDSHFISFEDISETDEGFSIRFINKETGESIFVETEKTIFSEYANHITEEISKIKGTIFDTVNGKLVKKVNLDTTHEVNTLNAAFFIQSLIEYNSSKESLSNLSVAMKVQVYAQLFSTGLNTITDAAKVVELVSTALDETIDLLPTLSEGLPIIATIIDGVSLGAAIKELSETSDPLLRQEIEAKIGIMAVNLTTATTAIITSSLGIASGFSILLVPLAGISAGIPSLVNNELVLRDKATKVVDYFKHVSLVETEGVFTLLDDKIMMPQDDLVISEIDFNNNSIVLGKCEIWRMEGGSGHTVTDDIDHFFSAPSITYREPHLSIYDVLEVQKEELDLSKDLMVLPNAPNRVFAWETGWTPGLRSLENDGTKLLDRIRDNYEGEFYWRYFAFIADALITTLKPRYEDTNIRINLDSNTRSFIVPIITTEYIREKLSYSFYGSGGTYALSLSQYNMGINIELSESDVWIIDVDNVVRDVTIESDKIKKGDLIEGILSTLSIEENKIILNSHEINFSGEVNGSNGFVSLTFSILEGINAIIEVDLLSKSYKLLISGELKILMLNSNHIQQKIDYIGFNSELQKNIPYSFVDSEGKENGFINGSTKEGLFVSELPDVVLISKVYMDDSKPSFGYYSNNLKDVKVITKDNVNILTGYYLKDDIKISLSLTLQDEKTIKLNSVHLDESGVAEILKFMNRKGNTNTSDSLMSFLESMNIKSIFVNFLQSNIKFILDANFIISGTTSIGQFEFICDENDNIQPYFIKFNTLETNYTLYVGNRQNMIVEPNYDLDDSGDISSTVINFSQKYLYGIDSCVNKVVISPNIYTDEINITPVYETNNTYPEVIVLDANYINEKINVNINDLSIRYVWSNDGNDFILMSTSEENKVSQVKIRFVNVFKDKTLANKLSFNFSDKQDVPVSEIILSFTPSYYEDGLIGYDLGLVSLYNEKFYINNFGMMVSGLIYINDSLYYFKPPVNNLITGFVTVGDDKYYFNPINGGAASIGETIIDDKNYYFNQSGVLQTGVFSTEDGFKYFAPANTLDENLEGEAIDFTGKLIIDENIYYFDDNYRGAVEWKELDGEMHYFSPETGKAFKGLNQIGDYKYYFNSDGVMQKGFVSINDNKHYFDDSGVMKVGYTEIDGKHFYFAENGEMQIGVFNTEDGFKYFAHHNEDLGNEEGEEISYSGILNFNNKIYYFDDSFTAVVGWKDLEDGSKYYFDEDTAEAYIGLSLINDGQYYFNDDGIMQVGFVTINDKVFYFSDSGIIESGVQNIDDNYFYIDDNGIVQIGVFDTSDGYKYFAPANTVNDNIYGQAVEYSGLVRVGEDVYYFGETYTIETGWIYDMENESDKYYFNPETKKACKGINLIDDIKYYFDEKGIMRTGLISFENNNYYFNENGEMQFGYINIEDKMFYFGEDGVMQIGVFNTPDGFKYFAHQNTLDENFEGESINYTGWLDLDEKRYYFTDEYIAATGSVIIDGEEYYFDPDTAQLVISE

O[C@@H](CS)[C@@H](O)CS (racemic) [DTT, Dithiothreitol]
time to maximum activation (TcdBHV [1]; 5 mM DTT in place of IP6): approximately 1 h
time to activation of processing (TcdBHV [1]; 5 mM DTT in place of IP6, 90 min time-course): ≤ 15 min
activation of processing (TcdBHIST [2]; 5 mM DTT, 90 min time-course): just slightly above the level of detection

O=P(O)(O)OC1C(OP(=O)(O)O)C(OP(=O)(O)O)C(OP(=O)(O)O)C(OP(=O)(O)O)C1OP(=O)(O)O (centres unmarked) [IP6, inositol hexakisphosphate]
IP6 concentration at which AWP19-labeled toxin could be detected (TcdBHIST [3]): 5 µM
time to half-maximal level of proteolysis (TcdBHV [1]; 100 µM IP6): ≤ 2 min
percent cleavage (autoprocessing) (TcdBHV [1]; 100 µM IP6, within the first hour): ~80%
time to half-maximal level of proteolysis (TcdBHIST [2]; 100 µM IP6): ≤ 2 min
maximal processing (TcdBHIST [2]; 100 µM IP6, up to 60 min): under 60%
IP6 concentration at which AWP19-labeled toxin could be detected (TcdBHV [4]): 5 µM

Ac-GSL-AOMK
protection of CHO cells from toxin [5]: provided protection
concentration at which inhibition of IP6-induced processing was detectable (TcdBHV [6]; 25 µM IP6): around 12.5 µM
effect of inhibitor without IP6 (TcdBHV [6]; no IP6 (data not shown)): no effect
maximum percent inhibition of processing (TcdBHV [6]; [9]): around 60%
concentration at which inhibition of IP6-induced processing was detectable (TcdBHIST [7]; 25 µM IP6): around 12.5 µM
effect of inhibitor without IP6 (TcdBHIST [7]; no IP6 (data not shown)): no effect
percent of proteolysis blocked (TcdBHIST [7]; [9]): ~100%
protection of CHO cells from toxin [8]: not as functional
